In ChEMBL document CHEMBL2074537, “Interaction of 31 beta-lactam antibiotics with the H+/peptide symporter PEPT2: analysis of affinity constants and comparison with PEPT1” (Eur J Pharm Biopharm, 2005):
Values joined by “and” are separate entries in the source; they are usually repeats but may differ in a detail not shown here. Equal entries are not always repeated.

Key:
[1] = target: T1, Solute carrier family 15 member 2 (Rattus norvegicus, UniProt Q63424); assay: TP_TRANSPORTER: inhibition of Gly-Sar uptake (pH6.0) in SKPT cells; assay type: functional, cell-based
T1 sequence (Q63424 whole entry): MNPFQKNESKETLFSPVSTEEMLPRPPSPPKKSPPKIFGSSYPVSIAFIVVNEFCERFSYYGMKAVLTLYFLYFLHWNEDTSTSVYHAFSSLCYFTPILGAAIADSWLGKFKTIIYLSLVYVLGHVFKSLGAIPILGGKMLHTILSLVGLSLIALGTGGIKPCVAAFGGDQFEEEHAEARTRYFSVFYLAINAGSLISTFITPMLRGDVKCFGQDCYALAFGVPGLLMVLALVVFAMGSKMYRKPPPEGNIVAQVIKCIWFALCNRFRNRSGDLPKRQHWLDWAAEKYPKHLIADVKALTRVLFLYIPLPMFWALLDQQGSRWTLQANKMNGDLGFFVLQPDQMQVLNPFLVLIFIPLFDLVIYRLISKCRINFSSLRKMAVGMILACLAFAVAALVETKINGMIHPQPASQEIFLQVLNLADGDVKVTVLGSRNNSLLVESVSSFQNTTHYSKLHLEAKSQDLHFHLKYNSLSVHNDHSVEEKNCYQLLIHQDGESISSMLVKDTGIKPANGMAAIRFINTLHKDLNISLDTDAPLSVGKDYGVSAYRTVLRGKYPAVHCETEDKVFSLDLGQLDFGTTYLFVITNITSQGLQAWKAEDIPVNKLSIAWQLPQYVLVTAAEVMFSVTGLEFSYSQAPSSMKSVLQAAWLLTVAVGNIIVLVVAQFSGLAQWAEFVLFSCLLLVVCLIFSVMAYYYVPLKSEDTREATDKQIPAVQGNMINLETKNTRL
In short: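 Rat SKPT renal proximal tubule cells were seeded and used 4 days later. Cells were given ice-cold washes, lysed and counted by scintillation, with protein by Bradford. Non-saturable uptake was taken with 10 mM Gly-Sar.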

[2] = target: T2, Solute carrier family 15 member 1 (Homo sapiens, UniProt P46059); assay: TP_TRANSPORTER: inhibition of Gly-Sar uptake (pH6.0) in Caco-2 cells; assay type: functional, cell-based
T2 sequence (P46059 whole entry): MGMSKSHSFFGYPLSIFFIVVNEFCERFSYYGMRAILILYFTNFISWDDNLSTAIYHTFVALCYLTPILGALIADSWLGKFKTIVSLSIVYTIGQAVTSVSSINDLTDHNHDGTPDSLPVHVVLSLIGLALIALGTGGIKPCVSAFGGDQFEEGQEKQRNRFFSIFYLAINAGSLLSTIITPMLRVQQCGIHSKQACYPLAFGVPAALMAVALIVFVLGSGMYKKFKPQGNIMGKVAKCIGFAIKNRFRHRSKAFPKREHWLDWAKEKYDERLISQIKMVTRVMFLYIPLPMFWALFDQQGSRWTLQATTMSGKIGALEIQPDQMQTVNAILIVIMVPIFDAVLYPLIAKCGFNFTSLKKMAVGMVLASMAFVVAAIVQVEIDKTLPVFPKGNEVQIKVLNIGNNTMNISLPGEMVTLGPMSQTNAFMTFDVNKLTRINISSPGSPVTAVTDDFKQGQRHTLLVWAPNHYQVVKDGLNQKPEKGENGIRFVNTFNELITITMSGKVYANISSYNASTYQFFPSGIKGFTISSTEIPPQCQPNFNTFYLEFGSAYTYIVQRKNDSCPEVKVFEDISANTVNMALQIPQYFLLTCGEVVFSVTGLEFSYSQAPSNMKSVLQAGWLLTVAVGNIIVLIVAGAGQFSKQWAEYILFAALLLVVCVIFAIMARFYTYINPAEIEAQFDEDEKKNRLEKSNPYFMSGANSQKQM

Compound | Ki [1] | Ki [2]
NC(=O)c1cc[n+](CC2=C(C(=O)O)N3C(=O)[C@@H](NC(=O)[C@@H](c4ccccc4)S(=O)(=O)[O-])[C@H]3SC2)cc1 [CEFSULODIN] | > 30 mM | > 30 mM
CO/N=C(\C(=O)N[C@@H]1C(=O)N2C(C(=O)[O-])=C(C[n+]3cccc4c3CCC4)CS[C@H]12)c1csc(N)n1 [CEFPIROME] | 9.5 mM | > 30 mM
CC1(C)S[C@@H]2[C@H](NC(=O)Cc3ccccc3)C(=O)N2[C@H]1C(=O)O [PENICILLIN G] | – | > 30 mM
CO[C@@]1(NC(=O)C(C(=O)O)c2ccc(O)cc2)C(=O)N2C(C(=O)O)=C(CSc3nnnn3C)CO[C@@H]21 (some centres undefined) [MOXALACTAM] | 0.087 mM | 12.3 mM
C=N[C@@H](C(=O)N[C@@H]1C(=O)N2[C@@H]1SC(C)(C)[C@@H]2C(=O)O)c1ccccc1 [METAMPICILLIN] | 0.73 mM | 12.7 mM
N[C@@H](C(=O)N[C@@H]1C(=O)N2C(C(=O)O)=C(Cl)CS[C@H]12)c1ccccc1 [CEFACLOR ANHYDROUS] | – | > 10 mM
Cc1onc(-c2c(Cl)cccc2Cl)c1C(=O)N[C@@H]1C(=O)N2[C@@H]1SC(C)(C)[C@@H]2C(=O)O [DICLOXACILLIN] | 0.42 mM | 7.2 mM
CC1(C)S[C@@H]2[C@H](NC(=O)C3(N)CCCCC3)C(=O)N2[C@H]1C(=O)O [CYCLACILLIN] | 0.044 mM | 0.5 mM
CO[C@@]1(NC(=O)CSCC#N)C(=O)N2C(C(=O)O)=C(CSc3nnnn3C)CS[C@@H]21 [CEFMETAZOLE] | 4.3 mM | 28 mM
CO/N=C(\C(=O)N[C@@H]1C(=O)N2C(C(=O)O)=C(CSc3nc(C)c(CC(=O)O)s3)CS[C@H]12)c1csc(N)n1 [CEFODIZIME] | 9 mM | 22 mM
Nc1nc(/C(=C/CC(=O)O)C(=O)N[C@@H]2C(=O)N3C(C(=O)O)=CCS[C@H]23)cs1 [CEFTIBUTEN] | 0.28 mM | 0.34 mM
O=C(Cc1cccs1)N[C@@H]1C(=O)N2C(C(=O)[O-])=C(C[n+]3ccccc3)CS[C@H]12 [CEPHALORIDINE] | 8.5 mM | > 30 mM
CC1=C(C(=O)O)N2C(=O)[C@@H](NC(=O)[C@H](N)c3ccc(O)cc3)[C@H]2SC1 [CEFADROXIL] | – | 7.2 mM
CC(C)(O/N=C(\C(=O)N[C@@H]1C(=O)N2C(C(=O)[O-])=C(C[n+]3ccccc3)CS[C@H]12)c1csc(N)n1)C(=O)O [CEFTAZIDIME] | > 10 mM | > 10 mM
Cc1onc(-c2ccccc2Cl)c1C(=O)N[C@@H]1C(=O)N2[C@@H]1SC(C)(C)[C@@H]2C(=O)O [CLOXACILLIN] | 0.95 mM | 3 mM
CC1(C)S[C@@H]2[C@H](N)C(=O)N2[C@H]1C(=O)O | 19 mM | > 30 mM
CO/N=C(\C(=O)N[C@@H]1C(=O)N2C(C(=O)O)=C(CSc3nc(=O)c(=O)[nH]n3C)CS[C@H]12)c1csc(N)n1 [CEFTRIAXONE] | > 20 mM | > 30 mM
CO/N=C(\C(=O)N[C@@H]1C(=O)N2C(C(=O)[O-])=C(C[N+]3(C)CCCC3)CS[C@H]12)c1csc(N)n1 | 11.4 mM | > 30 mM
Cn1nnnc1SCC1=C(C(=O)O)N2C(=O)[C@@H](NC(=O)[C@H](O)c3ccccc3)[C@H]2SC1 [CEFAMANDOLE] | 2.8 mM | 8.1 mM
CC1=C(C(=O)O)N2C(=O)[C@@H](NC(=O)[C@H](N)c3ccccc3)[C@H]2SC1 [CEPHALEXIN ANHYDROUS] | 0.075 mM | –
CC(=O)OCC1=C(C(=O)O)N2C(=O)[C@@H](NC(=O)Cc3cccs3)[C@H]2SC1 [CEPHALOTHIN] | 8.3 mM | > 10 mM
Cc1onc(-c2ccccc2)c1C(=O)N[C@@H]1C(=O)N2[C@@H]1SC(C)(C)[C@@H]2C(=O)O [OXACILLIN] | 3.3 mM | 12 mM
CC(=O)OCC1=C(C(=O)O)N2C(=O)[C@@H](N)[C@H]2SC1 | 4.9 mM | > 10 mM
CO/N=C(\C(=O)N[C@@H]1C(=O)N2C(C(=O)O)=C(COC(N)=O)CS[C@H]12)c1ccco1 [CEFUROXIME] | > 0.003 mM and 12.6 mM | > 5 mM and 26 mM
C=CC1=C(C(=O)O)N2C(=O)[C@@H](NC(=O)/C(=N\OCC(=O)O)c3csc(N)n3)[C@H]2SC1 [CEFIXIME] | 2.6 mM | 12 mM
CC1=C(C(=O)O)N2C(=O)[C@@H](NC(=O)[C@H](N)C3=CCC=CC3)[C@H]2SC1 [CEPHRADINE] | 0.065 mM | 9.8 mM
CC(=O)OCC1=C(C(=O)O)N2C(=O)[C@@H](NC(=O)CSc3ccncc3)[C@H]2SC1 [CEPHAPIRIN] | > 10 mM | > 10 mM
CC1(C)S[C@@H]2[C@H](NC(=O)[C@H](N)c3ccc(O)cc3)C(=O)N2[C@H]1C(=O)O [AMOXICILLIN] | 0.43 mM | > 10 mM
CO/N=C(\C(=O)N[C@@H]1C(=O)N2C(C(=O)O)=C(COC(C)=O)CS[C@H]12)c1csc(N)n1 [CEFOTAXIME] | 20 mM | > 30 mM
